Paper PMC5995301 (International Journal of Nanomedicine, 2018)

Assays:
[1] = tested on: human lung carcinoma (A549) cells; test: In vitro cytotoxic effect; type: cell-based
Outline: (§1)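 Cells were seeded at 5×10^3 cells/well and grown 24 h at 37°C. LLC cells were grown in DMEM with 10% FBS and A549 cells in RPMI with 10% FBS. Cells were exposed to serially diluted test compound at 0.01–10 μg/mL PMX-equivalent for 48 h. WST-8 (CCK-8) was added for 2 h and absorbance read at 450 nm. Viability is % of untreated cells; mean ± SD, n=6.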

[2] = In vivo pharmacokinetic study in rats; conditions: Sprague Dawley, rat, plasma, po, 20 mg/kg
A549 cells = test: In vitro wound-healing assay, A549 cells; type: cell-based, human; conditions: 48 h
Outline: (§2)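 Cells were plated at 3×10^4 cells/well on collagen-coated plates, LLC in DMEM and A549 in RPMI, each with 10% FBS. They were grown 48 h at 37°C to near-confluence. A wound maker scratched the monolayer, which was washed twice with PBS pH 7.4. Cells were then exposed to test compound at 0.01–10 μg/mL PMX-equivalent for 48 h at 37°C. Phase-contrast images every 12 h; automated edge-detection mask gave the area.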

[3] = Parallel artificial membrane permeability assay; type: in vitro ADME; conditions: PAMPA, pH 6.8
Outline: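 Donor wells held test compound diluted in PBS pH 6.8 to 200 μg/mL PMX-equivalent; acceptor wells held PBS pH 6.8. Plates were incubated 5 h at room temperature, then donor and acceptor were both sampled. Permeated PMX was quantified by HPLC at 254 nm.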

LLC cells = test: In vitro wound-healing assay, LLC cells; type: cell-based; conditions: equivalent to 0.5 μg/mL (0.84 μM) PMX, 48 h
Outline: as §2

[4] = In vitro permeability across a Caco-2 cell monolayer; type: in vitro ADME; conditions: human
Outline: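 Caco-2 monolayers were grown on Transwell inserts (0.4 μm pores, 1.12 cm2). Test compound was applied. Transported samples were filtered (0.45 μm PVDF), and drug in them was quantified by HPLC-UV. The apparent permeability coefficient was calculated from the transported amount.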

LLC tumor-bearing mice = test: In vivo tumor growth inhibition in LLC tumor-bearing mice; set-up: species or system C57BL/6 mice
Outline: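 Female C57BL/6 mice (20–25 g) received 1×10^6 LLC cells in 100 μL PBS pH 7.4 subcutaneously in the flank. At 80–100 mm3, mice were randomised into groups of 10 (untreated, oral daily, or IV once-weekly 20 mg/kg PMX in water). Oral groups were fasted 4 h before and 2 h after dosing. Calipers measured tumors every 3 days for 21 days; volume = a2×b×0.52. Mean ± SD, n=10.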

[5] = tested on: Lewis lung carcinoma (LLC) cells; test: In vitro cytotoxic effect; type: cell-based; conditions: 48 h, read-out: Cell viability
Outline: as §1

In vitro drug release = type: physicochemical; conditions: basket 100 rpm
[6] = once-weekly IV 20 mg/kg PMX, 3 weeks

half-life [2] [min] | Papp at 5 h, 200 μg/mL [3] [×10⁻⁶ cm/s] | Papp at 5 h, 100 μg/mL [4] [×10⁻⁶ cm/s] | Drug dissolved within 15 min (In vitro drug release; 0.1 N HCl pH 1.2, 37°C) | Drug released within 15 min (In vitro drug release; phosphate buffer pH 6.8, 37°C) | Molecule | Cell viability after the addition of excipient alone ([1]; A549 cells, excipient alone, amount matching the same molar concentration of PMX) [%] | Inhibition of cell proliferation/migration, fold higher than control cells (A549 cells; equivalent to 0.5 μg/mL (0.84 μM) PMX) [fold] | Wound recovery rate (A549 cells; equivalent to 1 μg/mL (1.67 μM) PMX) | viability at 8.37 µM ([1]; Homo sapiens, A549, 48 h, read-out: Cell viability) [%] | Relative wound recovery (LLC cells) | Reduction in tumor volume and mass vs control mice (LLC tumor-bearing mice; once-a-day oral 20 mg/kg PMX in water, 21 days) | Tumor volume lower than control group (LLC tumor-bearing mice; [6]) [%] | Tumor volume lower than oral PMX group (LLC tumor-bearing mice; [6]) [%] | viability at 0.08 µM [5] [%] | viability at 0.84 µM [5] [%] | viability at 5 µg/mL [5] [%]
– | – | – | – | – | 2-hydroxypropyl-beta-cyclodextrin [HP-beta-CD] | > 80 | – | – | – | – | – | – | – | – | – | –
422 ± 96.6 | 0.665 ± 0.207 | 0.498 ± 0.096 | More than 90% | More than 90% | Nc1nc2[nH]cc(CCc3ccc(C(=O)N[C@@H](CCC(=O)O)C(=O)O)cc3)c2c(=O)[nH]1 [PMX, N-[4-[2-(2-amino-3,4-dihydro-4-oxo-7H-pyrrolo[2,3-d]pyrimidin-5-yl)-ethyl]-benzoyl]-L-glutamic acid] | – | 1.28 | 54.0%±5.09% | 52.2 | 57.5%±5.76% | did not show significant reductions in the tumor volume and mass | 49 | 46 | < 80 | 45.4 | 29.8
